According to ChEMBL document CHEMBL2029242 (J Med Chem, 2012):

Columns and labels:
[1] = Tmax in Cynomolgus monkey at 10 mg/kg, po; assay type: ADME, organism-based, Macaca fascicularis; design: dose 10 mg/kg, route oral; settings: in vivo
How it was run: (§1)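 Male non-naive cynomolgus monkeys (2.6–3.4 kg) and beagle dogs (10.3–11.9 kg), n = 3 each, were dosed in a crossover design with a ≥7-day washout. Doses were 10 mg/kg by nasogastric gavage and 1 mg/kg as a saphenous iv bolus, both free base in 22% HPβCD. Animals were fasted overnight until about 4 h post dose. Femoral plasma was sampled from predose to 24 h and analyzed by LC-MS/MS. Parameters came from noncompartmental analysis; mean ± SD reported.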

[2] = Half life in beagle dog at 1 mg/kg, iv and 10 mg/kg, po; assay type: ADME, organism-based, Canis lupus familiaris; settings: in vivo
How it was run: (§2)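 Single-dose PK. Rats: male Sprague−Dawley, jugular-catheterized, 1 mg/kg iv in 3:1 PEG400/water (n = 2) and 10 mg/kg po in Pharmatek #6 (n = 3). Female athymic nude mice: 100 mg/kg po in Pharmatek #6 (n = 3). Beagle dogs and male cynomolgus monkeys (n = 3): crossover, 1 mg/kg iv and 10 mg/kg po in 22% HPβCD, overnight fast. Plasma LC-MS/MS to 24 h; noncompartmental parameters, mean ± SD.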

[3] = Stability in rat liver microsomes assessed as compound remaining at 1 uM after 60 mins; assay type: ADME, Microsome; settings: read-out: Stability
How it was run: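 Pooled liver microsomes (0.5 mg/mL) were premixed with 0.1 M phosphate buffer pH 7.4, 6.5 mM MgCl2 and test compound (1 μM final, 0.2% DMSO). NADPH (1 mM) started the reaction at 37 °C, in duplicate. Minus-NADPH and testosterone controls were included. Aliquots were taken at 0, 5, 15, 30 and 60 min and quenched in acetonitrile containing internal standard.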

[4] = target: T1, Serine/threonine-protein kinase B-raf (Homo sapiens, UniProt P15056, V600E)
T1 sequence (P15056 2-766 V600E limits assumed): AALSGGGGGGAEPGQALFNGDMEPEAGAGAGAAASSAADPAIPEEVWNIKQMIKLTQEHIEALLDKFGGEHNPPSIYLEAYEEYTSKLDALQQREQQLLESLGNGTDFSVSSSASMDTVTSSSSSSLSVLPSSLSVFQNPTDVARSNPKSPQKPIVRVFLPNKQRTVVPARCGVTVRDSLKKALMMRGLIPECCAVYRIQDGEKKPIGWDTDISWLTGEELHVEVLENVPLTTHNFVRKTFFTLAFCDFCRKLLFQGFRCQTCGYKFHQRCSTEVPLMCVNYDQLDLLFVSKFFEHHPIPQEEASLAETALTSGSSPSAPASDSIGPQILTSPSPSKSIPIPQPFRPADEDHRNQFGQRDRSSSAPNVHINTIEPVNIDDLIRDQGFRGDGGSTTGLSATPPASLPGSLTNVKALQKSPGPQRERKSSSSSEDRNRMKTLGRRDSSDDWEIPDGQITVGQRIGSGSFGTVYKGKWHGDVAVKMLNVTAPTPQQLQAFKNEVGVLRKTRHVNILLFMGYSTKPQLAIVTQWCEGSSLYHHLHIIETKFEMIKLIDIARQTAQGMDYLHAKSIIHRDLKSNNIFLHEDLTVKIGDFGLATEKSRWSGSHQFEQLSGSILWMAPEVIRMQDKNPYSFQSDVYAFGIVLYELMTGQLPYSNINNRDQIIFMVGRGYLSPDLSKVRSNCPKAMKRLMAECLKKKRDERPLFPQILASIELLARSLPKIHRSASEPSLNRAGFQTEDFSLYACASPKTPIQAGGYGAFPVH

[5] = target: Aurora kinase B (Homo sapiens, UniProt Q96GD4); assay: Inhibition of Aurora B in human HEK293 cells after 1 hr by competition binding assay; assay type: cell-based
Sequence of Aurora kinase B (Q96GD4 whole entry): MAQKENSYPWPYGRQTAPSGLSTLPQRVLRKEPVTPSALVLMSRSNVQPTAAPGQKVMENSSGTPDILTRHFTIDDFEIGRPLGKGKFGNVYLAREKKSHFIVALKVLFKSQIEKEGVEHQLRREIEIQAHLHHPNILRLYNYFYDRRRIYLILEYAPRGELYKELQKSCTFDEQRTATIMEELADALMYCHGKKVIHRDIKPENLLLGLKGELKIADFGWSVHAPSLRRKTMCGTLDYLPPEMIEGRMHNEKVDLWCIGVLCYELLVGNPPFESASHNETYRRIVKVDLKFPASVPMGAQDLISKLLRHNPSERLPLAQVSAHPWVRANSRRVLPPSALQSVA
How it was run: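 KINOMEscan competition binding. Binding reactions ran at rt for 1 h. Unbound kinase was captured on an immobilized affinity ligand and quantified by qPCR. Each kinase was tested individually.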

[6] = Volume of distribution in beagle dog at 1 mg/kg, iv and 10 mg/kg, po; assay type: ADME, organism-based, Canis lupus familiaris; settings: in vivo; how it was run: as §1
[7] = target: Cytochrome P450 1A2 (Homo sapiens, UniProt P05177); assay: Inhibition of human CYP1A2; assay type: ADME
Sequence of Cytochrome P450 1A2 (P05177 whole entry, canonical isoform): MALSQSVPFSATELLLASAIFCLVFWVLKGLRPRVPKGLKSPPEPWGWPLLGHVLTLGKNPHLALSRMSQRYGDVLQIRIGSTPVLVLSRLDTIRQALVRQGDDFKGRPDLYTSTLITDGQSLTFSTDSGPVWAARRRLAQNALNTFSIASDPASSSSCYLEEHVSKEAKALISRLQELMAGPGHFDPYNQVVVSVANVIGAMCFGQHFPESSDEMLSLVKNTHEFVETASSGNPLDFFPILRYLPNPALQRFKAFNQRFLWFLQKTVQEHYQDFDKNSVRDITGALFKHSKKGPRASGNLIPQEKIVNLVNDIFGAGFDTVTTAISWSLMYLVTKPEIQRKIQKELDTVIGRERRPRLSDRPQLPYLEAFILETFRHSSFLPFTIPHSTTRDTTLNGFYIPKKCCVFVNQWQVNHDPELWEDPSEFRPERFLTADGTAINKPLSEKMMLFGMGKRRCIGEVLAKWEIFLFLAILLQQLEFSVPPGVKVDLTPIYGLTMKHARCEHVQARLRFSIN
How it was run: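 Pooled human liver microsomes (0.25 mg/mL) with NADPH (1 mM) and five pooled probe substrates (testosterone, diclofenac, dextromethorphan, mephenytoin, phenacetin). Test compound ran at eight concentrations, 0.31−40 μM, 20 min at 37 °C, with pooled control inhibitors in parallel. Isoform-specific metabolites were measured by LC-MS/MS.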

[8] = tested on: SK-MEL-28; assay: Cytotoxicity against human SK-MEL-28 cells expressing BRAF V600E mutant after 72 hrs by cell titer blue assay; assay type: functional, cell-based; settings: SK-MEL-28, 72 h
How it was run: (§3)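 Cells were grown in ATCC-recommended media and kept overnight in 0.5% serum. They were then exposed to compound for 72 h, and Cell Titer Blue was added for 3 h. EC50 came from fluorometric concentration−response curves, run in duplicate and repeated at least once.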

[9] = tested on: COLO-679; assay: Cytotoxicity against human COLO679 cells expressing BRAF V600E mutant after 72 hrs by cell titer blue assay; assay type: functional, cell-based; settings: COLO-679, 72 h; how it was run: as §3
[10] = tested on: Mus musculus; assay: Toxicity in athymic nude mouse xenografted with human COLO205 cells at 10 mg/kg, po bid for 14 days; assay type: organism-based, COLO 205; design: dose 10 mg/kg, route oral; settings: in vivo, 336 h
How it was run: (§4)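 Athymic nude mice (20–25 g) were inoculated subcutaneously in the flank with 1×10^6 Colo-205 cells. At 150–200 mm3 they were randomized (n = 10/group) to oral vehicle (22% HPβCD) or 10, 30 or 100 mg/kg BID for 14 days. Calipers were used three times weekly. Body weight and behavior were monitored, with 7–10 days of follow-up after dosing. Partial regression meant volume falling in ≥3 successive measurements, ending below baseline but still palpable.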

[11] = target: T1, Serine/threonine-protein kinase B-raf; remark: listed apart in the source
[12] = tested on: DU-145; assay: Cytotoxicity against human DU145 cells expressing wild type BRAF after 72 hrs by cell titer blue assay; assay type: functional, cell-based; settings: DU-145, 72 h; how it was run: as §3
[13] = tested on: Mus musculus; assay: Toxicity in athymic nude mouse xenografted with human COLO205 cells at 30 mg/kg, po bid for 14 days; assay type: organism-based, COLO 205; design: dose 30 mg/kg, route oral; settings: in vivo, 336 h; how it was run: as §4
[14] = target: RAF proto-oncogene serine/threonine-protein kinase (Homo sapiens, UniProt P04049); assay: Inhibition of CRAF in human HEK293 cells after 1 hr by competition binding assay; assay type: cell-based
Sequence of RAF proto-oncogene serine/threonine-protein kinase (P04049 whole entry): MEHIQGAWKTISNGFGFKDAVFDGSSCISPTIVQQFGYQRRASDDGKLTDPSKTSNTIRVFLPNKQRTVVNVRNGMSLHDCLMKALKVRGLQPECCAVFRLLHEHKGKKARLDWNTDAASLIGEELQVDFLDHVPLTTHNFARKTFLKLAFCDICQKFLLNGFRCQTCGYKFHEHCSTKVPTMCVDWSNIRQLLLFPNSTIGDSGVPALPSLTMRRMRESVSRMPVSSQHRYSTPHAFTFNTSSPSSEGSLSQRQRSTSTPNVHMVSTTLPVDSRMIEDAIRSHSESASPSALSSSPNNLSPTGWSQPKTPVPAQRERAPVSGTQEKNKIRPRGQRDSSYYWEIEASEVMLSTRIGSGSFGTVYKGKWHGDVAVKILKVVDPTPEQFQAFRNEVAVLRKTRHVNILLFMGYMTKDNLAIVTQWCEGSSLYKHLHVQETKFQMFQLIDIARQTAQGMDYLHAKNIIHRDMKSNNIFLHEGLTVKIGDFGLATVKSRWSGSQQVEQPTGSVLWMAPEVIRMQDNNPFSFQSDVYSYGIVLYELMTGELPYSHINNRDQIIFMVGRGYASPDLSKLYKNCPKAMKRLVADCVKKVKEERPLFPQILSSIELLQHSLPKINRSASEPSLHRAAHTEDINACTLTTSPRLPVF
How it was run: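 KINOMEscan competition binding. Binding reactions run at rt for 1 h. Kinase not bound to compound is captured on an immobilized affinity ligand and quantified by qPCR.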

[15] = Half life in Cynomolgus monkey at 1 mg/kg, iv and 10 mg/kg, po; assay type: ADME, organism-based, Macaca fascicularis; settings: in vivo; how it was run: as §2
[16] = Clearance in Sprague-Dawley rat at 1 mg/kg, iv and 10 mg/kg, po; assay type: ADME, organism-based; settings: in vivo; how it was run: as §2
[17] = Cmax in athymic nude mouse at 100 mg/kg, po; assay type: ADME, organism-based; design: dose 100 mg/kg, route oral; settings: in vivo; how it was run: as §2
[18] = target: Tyrosine-protein kinase JAK2 (Homo sapiens, UniProt O60674); assay: Inhibition of JAK2 in human HEK293 cells after 1 hr by competition binding assay; assay type: cell-based
Sequence of Tyrosine-protein kinase JAK2 (O60674 whole entry): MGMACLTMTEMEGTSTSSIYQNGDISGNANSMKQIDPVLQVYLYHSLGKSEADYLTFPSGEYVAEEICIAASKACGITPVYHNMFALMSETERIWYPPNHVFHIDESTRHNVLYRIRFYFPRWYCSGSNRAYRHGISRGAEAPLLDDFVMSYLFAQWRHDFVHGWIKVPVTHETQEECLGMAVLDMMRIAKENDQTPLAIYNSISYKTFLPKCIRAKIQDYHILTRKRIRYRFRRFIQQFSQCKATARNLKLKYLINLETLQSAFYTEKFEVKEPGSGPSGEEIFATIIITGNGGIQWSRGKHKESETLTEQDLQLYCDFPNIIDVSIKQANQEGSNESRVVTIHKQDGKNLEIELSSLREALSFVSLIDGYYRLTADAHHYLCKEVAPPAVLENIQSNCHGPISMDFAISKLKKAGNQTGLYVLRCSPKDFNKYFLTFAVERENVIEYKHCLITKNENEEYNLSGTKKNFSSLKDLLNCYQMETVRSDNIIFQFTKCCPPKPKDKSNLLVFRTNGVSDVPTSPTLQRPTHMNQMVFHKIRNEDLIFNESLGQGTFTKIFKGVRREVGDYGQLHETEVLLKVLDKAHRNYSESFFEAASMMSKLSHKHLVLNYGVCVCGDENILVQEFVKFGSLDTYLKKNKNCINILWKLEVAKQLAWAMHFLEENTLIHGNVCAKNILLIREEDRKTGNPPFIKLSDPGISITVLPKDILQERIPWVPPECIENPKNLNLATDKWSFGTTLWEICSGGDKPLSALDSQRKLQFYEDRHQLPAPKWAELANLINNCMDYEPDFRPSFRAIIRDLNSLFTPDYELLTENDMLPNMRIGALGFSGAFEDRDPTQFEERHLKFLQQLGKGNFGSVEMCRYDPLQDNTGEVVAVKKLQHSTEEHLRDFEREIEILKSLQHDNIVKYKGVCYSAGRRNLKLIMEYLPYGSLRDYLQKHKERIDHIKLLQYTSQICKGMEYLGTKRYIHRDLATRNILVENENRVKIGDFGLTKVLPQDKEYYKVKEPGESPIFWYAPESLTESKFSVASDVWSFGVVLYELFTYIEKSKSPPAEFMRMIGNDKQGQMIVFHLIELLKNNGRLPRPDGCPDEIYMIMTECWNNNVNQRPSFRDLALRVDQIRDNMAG
How it was run: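 Unbound kinase was captured on immobilized affinity ligand and quantified by qPCR. Kd came from eleven serial 3-fold dilutions, as the mean of duplicates.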

[19] = AUC (infinity) in Cynomolgus monkey at 10 mg/kg, po; assay type: ADME, organism-based, Macaca fascicularis; design: dose 10 mg/kg, route oral, time infinity; settings: plasma; how it was run: as §2
[20] = Half life in human liver microsomes; assay type: ADME, Microsome
How it was run: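 Pooled liver microsomes (0.5 mg/mL) in 0.1 M phosphate pH 7.4 with 6.5 mM MgCl2 and compound at 1 μM (0.2% DMSO). NADPH (1 mM) started the reaction at 37 °C, with minus-NADPH and testosterone controls. Aliquots taken at 0, 5, 15, 30 and 60 min were quenched in acetonitrile; duplicates.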

[21] = Clearance in beagle dog at 1 mg/kg, iv and 10 mg/kg, po; assay type: ADME, organism-based, Canis lupus familiaris; settings: in vivo; how it was run: as §2
[22] = Oral bioavailability in Sprague-Dawley rat at 10 mg/kg; assay type: ADME, organism-based; settings: in vivo
How it was run: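 Male Sprague-Dawley rats (250–350 g, jugular-catheterized) received a single dose either iv at 1 mg/kg in 3:1 PEG400/water (n = 2) or po at 10 mg/kg in Pharmatek #6 (n = 3). Plasma was sampled at 5 min (iv only), 15 and 30 min, and 1, 2, 4, 6 and 24 h. Samples were analyzed by LC-MS/MS after acetonitrile precipitation. Parameters came from noncompartmental linear-trapezoidal analysis of individual animals.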

[23] = tested on: LNCaP; assay: Cytotoxicity against human LNCAP cells expressing wild type BRAF after 72 hrs by cell titer blue assay; assay type: functional, cell-based; how it was run: as §3
[24] = tested on: Mus musculus; assay: Inhibition of BRAF V600E mutant-mediated MEK phosphorylation in human COLO205 cells xenografted in athymic nude mouse at 55 mg/kg, po after 10 hrs; assay type: functional; settings: COLO 205, 10 h
How it was run: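 Mice bearing Colo-205 xenografts got one oral dose in 22% HPβCD; vehicle controls were run. Tumors were collected at time points over 24 h and lysed. pMEK and total MEK in the lysates were measured by immunoblotting and ELISA, and pMEK was normalized to total MEK.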

- Tmax [1]: 4 h
- half-life [2]: 12 h
- remaining at 1 h, 1 µM [3]: 81%
- Kd [4]: 14 nM
- Kd [5]: > 10000 nM
- Vd [6]: 4.5 L/kg
- IC50 [7]: > 10000 nM
- IC50 [11]: 82 nM
- Kd [14]: 39 nM
- half-life [15]: 4.9 h
- clearance [16]: 3.4 mL/min/kg
- Cmax [17]: 35.6 µM
- Kd [18]: 4700 nM
- AUC(0-inf) [19]: 92.2 µM·h
- half-life [20]: > 1 h
- clearance [21]: 5 mL/min/kg
- bioavailability [22]: 94%
Compound: COc1cc2ncnc(Oc3cccc(NC(=O)Nc4cc(C(C)(C)C(F)(F)F)on4)c3)c2cc1OC [CEP-32496]
- EC50 [8]: 454 nM
- EC50 [9]: 211 nM
- Activity [10]: Non-toxic
- EC50 [12]: 2910 nM
- Activity [13]: Non-toxic
- EC50 [23]: 6630 nM
- inhibition in vivo at 55 mg/kg [24]: 57%
